Data published in article PMC11451940 (RSC Medicinal Chemistry, 2024).
In brackets after ≈: the same amount, converted by molar mass. Several values for one entry are separate records, joined by “and”; a condition that tells them apart may be missing. Identical values can stand only once. Like-named read-outs stand apart in the source and are kept apart here.

Tests used:
[1] = test system: HOS cells (bone osteosarcoma); test: MTT in vitro cytotoxicity, HOS; assay type: cell-based, human; settings: read-out: IC50 ± SD, HOS
Outline: (§1)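 MTT assay on ATCC human lines cultured per supplier instructions: A2780, A2780R, MCF-7, PC-3, A549, HOS and normal foetal fibroblast MRC-5. Exposure was 24 h for all lines; A2780 was also tested at 48 and 72 h. IC50 came from dose–response curves, given ± SD from triplicate experiments. Selectivity index = IC50(MRC-5)/IC50(A2780).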

[2] = test system: PC-3 cells (prostate adenocarcinoma); test: MTT in vitro cytotoxicity, PC-3; assay type: cell-based, human; settings: read-out: IC50 ± SD, PC-3
Outline: as §1

[3] = test system: MRC-5 cells (human foetal fibroblasts); test: MTT in vitro cytotoxicity, normal MRC-5; assay type: cell-based; settings: for IC50: read-out: IC50 ± SD, MRC-5
Outline: as §1

[4] = test system: A549 cells (lung adenocarcinoma); test: MTT in vitro cytotoxicity, A549; assay type: cell-based, human; settings: read-out: IC50 ± SD, A549
Outline: as §1

[5] = test system: A2780 cells (human ovarian carcinoma); test: MTT in vitro cytotoxicity, A2780; assay type: cell-based
Outline: as §1

[6] = test system: A2780R cells (cisplatin-resistant ovarian carcinoma); test: MTT in vitro cytotoxicity, A2780R; assay type: cell-based, human; settings: read-out: IC50 ± SD, A2780R
Outline: as §1

[7] = test system: MCF-7 cells (breast adenocarcinoma); test: MTT in vitro cytotoxicity, MCF-7; assay type: cell-based, human; settings: read-out: IC50 ± SD, MCF-7
Outline: as §1

PC3 = settings: 72 h of incubation; cited from earlier work
HeLa = settings: 72 h of incubation; cited from earlier work
HL60 cells = settings: read-out: IC50 on HL60 cells; 48 h of incubation; cited from earlier work
3T3 = settings: 72 h of incubation; cited from earlier work
[8] = read-out: IC50 ± SD, A2780, 72 h, 72 h incubation time, MTT

Structure (SMILES): N.N.[Cl][Pt][Cl] [Cisplatin]
- IC50 ([1]; 24 h of incubation, MTT): > 50 µM
- IC50 ([2]; 24 h of incubation, MTT): > 50 µM
- SI, selectivity index expressed as IC50(MRC-5)/IC50(A2780) ([3]; 24 h of incubation): 3.0
- SI, selectivity index expressed as IC50(MRC-5)/IC50(A2780) ([3]; 24 h of incubation, listed as cisplatin): ≈ 3
- IC50 ([3]; 24 h of incubation, MTT, normal cells): 46.1 ± 2.4 µM
- IC50 ([4]; 24 h of incubation, MTT): > 50 µM
- IC50 ([5]; read-out: IC50 ± SD, A2780, 48 h, 48 h incubation time, MTT): 6.5 ± 3.2 µM
- IC50 [5, 8]: 3.7 ± 0.2 µM
- IC50 ([5]; read-out: IC50 ± SD, A2780, 24 h of incubation, MTT): 15.2 µM and 15.4 µM
- IC50 ([6]; 24 h of incubation, MTT): 42.7 ± 3.8 µM
- IC50 ([7]; 24 h of incubation, MTT): 37 ± 2.2 µM

Structure (SMILES): CC(C)=CCC1=C(O)C(=O)c2ccccc2C1=O [Lapachol, 2-hydroxy-3-(3-methylbut-2-en-1-yl)naphthalene-1,4-dione]
- IC50 on PC3 (PC3): 20.51 µg/mL (≈ 84.7 µM)
- IC50 on HeLa (HeLa): 19.04 µg/mL (≈ 78.6 µM)
- IC50 ([1]; Homo sapiens, HOS, 24 h): > 50 µM
- IC50 ([2]; Homo sapiens, PC-3, 24 h): > 50 µM
- IC50 ([3]; Homo sapiens, MRC5, 24 h): > 50 µM
- IC50 (HL60 cells): 25 µM
- IC50 ([4]; Homo sapiens, A549, 24 h): > 50 µM
- IC50 on 3T3 (3T3): 6.15 µg/mL (≈ 25.4 µM)
- IC50 ([5]; Homo sapiens, A2780, 24 h, read-out: IC50 ± SD, A2780, 24 h of incubation, MTT): > 50 µM
- IC50 [5, 8]: 6.4 ± 0.8 µM
- IC50 ([6]; Homo sapiens, 24 h): > 50 µM
- IC50 ([7]; Homo sapiens, MCF7, 24 h): > 50 µM
